EBNA-1 inhibitor: EBNA-1 DNA-binding inhibitors, primary screen, biochemical, fluorescence polarization | inhibition, % at 14.8 µM | actives 0.34% (n = 300,000) | AID 1950, 2009; in the data active = inhibition above about 28%
NR3A LBD binder: binders of NR3A ligand-binding domain, primary screen, biophysical, differential scanning fluorimetry, uHTS. actives 2.5% (n = 340,000). Tm shift relative to glycine control, % at 25 µM. AID 1259313, 2017. NR3A LBD differential scanning fluorimetry, Tm shift; 0% = protein alone, 100% = glycine-bound protein;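 active = melting temperature shift of at least 10% of the positive control shift, at one fixed dose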
FID counter: compounds displacing fluorescent DNA intercalator, primary screen, artefact control for HCV NS3 helicase inhibitor project, biochemical, FID fluorescence; DNA fluorescent intercalator displacement; actives 0.17% (n = 290,000); inhibition, % at 7.9 µM; in the data active = inhibition above about 37%;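 note: 0% = vehicle and 100% = reference compound; higher means more ethidium bromide displaced from hairpin DNA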
ZTA counter: counter-screen for EBNA-1 inhibitors: inhibitors of Epstein-Barr virus ZTA; P03206; ZTA-DNA binding, fluorescence polarization; inhibition, % at 11 µM; actives 0.15% (n = 320,000); AID 2234; in the data active = inhibition above about 33%
Target sequence (P03206 whole entry, looked up): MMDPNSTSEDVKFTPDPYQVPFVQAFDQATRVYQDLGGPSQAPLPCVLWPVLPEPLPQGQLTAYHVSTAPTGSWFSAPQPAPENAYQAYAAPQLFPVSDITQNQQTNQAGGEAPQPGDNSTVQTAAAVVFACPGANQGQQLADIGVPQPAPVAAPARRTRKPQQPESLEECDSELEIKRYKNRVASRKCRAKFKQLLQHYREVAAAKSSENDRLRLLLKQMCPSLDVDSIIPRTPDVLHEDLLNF
FGF22 binding: binders of human FGF22 protein, primary screen, FGF22 synaptogenesis inhibitor project, biophysical, thermal shift, single point; Fibroblast growth factor 22 (Homo sapiens), Q9HCT0; recombinant FGF22 thermal shift, SYPRO orange fluorescence; percent of sucrose octasulfate shift, DMSO zero; activity (Tm shift, normalised), % at 9.99 µM; actives 1.5% (n = 340,000); AID 651658, 2012;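 active = mean Tm shift, scaled 0 neutral to 100 positive control, at about 1.3% or above, every replicate too, limit read from the data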
Target sequence (Q9HCT0 whole entry, looked up): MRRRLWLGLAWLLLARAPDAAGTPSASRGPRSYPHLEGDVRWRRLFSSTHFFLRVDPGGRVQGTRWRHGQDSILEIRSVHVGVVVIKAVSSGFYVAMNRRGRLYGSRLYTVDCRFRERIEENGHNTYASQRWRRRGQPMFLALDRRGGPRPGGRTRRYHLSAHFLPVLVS
NS3 helicase inh: inhibitors of HCV NS3 helicase, primary screen, biochemical, Cy5 molecular beacon fluorescence; Hepatitis C virus NS3 helicase; NS3 helicase DNA unwinding; inhibition, % at 10.9 µM; actives 0.56% (n = 290,000); AID 1800, 2009;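 active = inhibition above the mean of all tested compounds plus 3 SD, set per campaign, cut at about 35% in these data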;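 note: 0% = DMSO wells and 100% = thioflavine S control wells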
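Assay system – hepatitis C virus NS3 helicase domain fragment enzyme · Buffer or medium – MOPS pH 6.5, MgCl2, DTT, Tween20, BSA · Reagent – Cy5/quencher beacon DNA duplex and ATP to start · Compound – single 10.9 µM dose · Timing – 1 h at 25 °C · Technique – Cy5 beacon fluorescence read at start and 1 h · Measure – % inhibition of unwinding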
Active calls of the source: *; / = no result shown. An excerpt weighted towards active compounds, which were near 3.6% of everything screened.

SMILES	EBNA-1 inhibitor	NR3A LBD binder	FID counter	ZTA counter	FGF22 binding	NS3 helicase inh
O=C(Nc1ccccc1)[C@H]1[C@H](CO)[C@H]2Cn3c(cccc3=O)[C@H]2N1C(=O)C1CCC1	/	/	/	/	0	/
O=C(C[C@H]1CC[C@@H]2[C@H](COC[C@@H](O)CN2Cc2cc(F)cc(F)c2)O1)NC1CCCC1	/	/	/	/	0	/
Cc1cc(C)c2nc(C)cc(N/N=C/c3ccc(O)cc3)c2c1	-4	5	48*	-23	0	-10
COc1ccc(-c2cnc3c(c2)C(=O)N([C@@H](C)CO)C[C@@H](C)[C@@H](CN(C)C(=O)Cc2ccccn2)O3)cc1	/	/	/	/	0	/
C[C@@H]1CN([C@H](C)CO)C(=O)c2cccc(NS(=O)(=O)c3ccc(Cl)cc3)c2O[C@H]1CN(C)C(=O)Nc1cccc2ccccc12	/	/	/	/	0	/
O=C(NN=Cc1ccccc1O)C1CC1	/	-1	/	/	43*	/
O=C(NNC(=S)Nc1ccc(Br)cc1)c1ccc(N2CCOCC2)c([N+](=O)[O-])c1	7	19*	4	-17	/	4
Cc1nc2ccccn2c1C(=O)NN	8	-1	2	4	/	-4
COc1ccc(NC(=O)N(C)C[C@@H]2Oc3c(NC(=O)Nc4ccc5c(c4)OCO5)cccc3C(=O)N([C@H](C)CO)C[C@@H]2C)cc1	/	/	/	/	0	/
COCCNC(=O)NC(=O)CN1CCN(C(c2ccccc2)c2ccccc2)CC1	-4	-18	-23	-9	43*	-1
CC(=O)NCCCOc1ccc([N+](=O)[O-])cc1Cl	-20	10*	-2	-13	0	-5
O=C(CSc1nc2ccccc2c(=O)n1-c1ccc(OC(F)F)cc1)NCc1cccs1	7	-1	-5	-4	0	2
Cc1cc(C(=O)N/N=C/c2ccc(C)o2)c2ccccc2n1	4	-2	0	2	/	1
Cc1ccc2nc(-c3ccc(SCC(=O)O)nc3)[nH]c2c1	1	1	2	-6	/	6
Cc1cc(C)c2nc(NC(=O)C3CC(=O)N(Cc4ccco4)C3)sc2c1 (stereo not given)	2	-1	-31	-3	0	13
CS(=O)(=O)c1ccc(Cl)c(NC(=O)COC(=O)CNC(=O)c2ccccc2)c1	-7	-2	-1	-4	44*	-3
O=c1c2ccc([N+](=O)[O-])cc2ncn1CCOc1cccc(Br)c1	-4	-11	3	-23	43*	-4
COc1ccccc1NC(=O)c1ccc(NC(=O)c2cc3c(s2)CCC3)cc1	3	30*	1	7	/	1
CC(=O)c1ccc(NC(=O)C2CCN(S(=O)(=O)c3ccc4c(c3)N(C(C)=O)CCO4)CC2)cc1	1	19*	-45	-3	0	-6
C[C@H]1CN([C@@H](C)CO)C(=O)Cc2cc(NC(=O)Nc3ccc4c(c3)OCO4)ccc2O[C@@H]1CN(C)Cc1ccc(-c2ccccc2)cc1	/	/	/	/	0	/
O=C(C[C@H]1CC[C@@H]2[C@H](COC[C@H](O)CN2C(=O)c2ccc(F)cc2)O1)NCCCN1CCOCC1	/	/	/	/	0	/
CCc1nnc(NC(=O)c2cc(OC)c(OC)cc2[N+](=O)[O-])s1	-13	0	-1	5	0	-5
Cc1ccc(NC(=O)c2cc(-c3ccccc3)n[nH]2)cc1	/	10*	-5	/	0	6
O=C(Cc1ccccn1)NCC[C@H]1CC[C@@H](NS(=O)(=O)c2ccccc2)[C@H](CO)O1	/	/	/	/	0	/
C#CCn1c(=NC(=O)c2ccc(S(=O)(=O)N3CCCc4ccccc43)cc2)sc2cc(S(N)(=O)=O)ccc21	16	19*	-1	14	0	7
COc1cc(/C=C/C(=O)CC(=O)/C=C/c2ccc(O)c(OC)c2)ccc1O	7	24*	-13	23	0	29
COc1ccc(CCNC(=O)c2cc(S(=O)(=O)N3CCCCC3)ccc2Cl)cc1	/	15*	/	/	0	/
O=C(Nc1ccc(S(=O)(=O)N2CCCCC2)cc1)c1ccc(Cl)nc1	/	24*	/	/	0	/
C=CCNC(=S)N/N=C/c1cccc([N+](=O)[O-])c1	7	0	8	10	43*	1

Bioassay records: PubChem BioAssay, several laboratories
